Screening results from PubChem.
The list is not random: actives were taken first. Their share in the collection is about 1.9%.
APJ antag = blocks the human apelin receptor APJ. inhibition, % at 20 µM. 0.32% of 330,000 active. AID 2521. CHO-K1 APJ beta-arrestin complementation, luminescence. P35414;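 active = inhibition above about 40% at 20 µM, limit read from the data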;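 also: cells challenged with 10 nM apelin-13 agonist together with compound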
APJ agonist = APJ receptor agonism; CHO-K1 APJ PathHunter beta-arrestin, luminescence; 0% DMSO wells, 100% apelin; activation, % at 20 µM; 0.11% of 330,000 active;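 active = activation more than six SD over the plate average, tested at 20 µM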
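Assay system: engineered CHO-K1 APJ arrestin reporter cells; Amount: 1000 CHO-K1 reporter cells seeded per well; Dosing: one dose, 20 µM compound, 1% DMSO; Times: compound stimulation 90 min at 25 °C, detection 60 min; Measured by: luminescent beta-gal fragment complementation, chemiluminescent substrate; Read-out: APJ–arrestin association signal; Controls: DMSO vs Apelin-13 10 nM.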
H9c2 TAG inh = reduces triacylglycerol accumulation in H9c2 cells | Nile Red lipid (TAG) fluorescence; cells loaded with 200 µM oleic acid | inhibition, % at 12.5 µM | 0.66% of 230,000 active | AID 651582;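 active = pattern-corrected inhibition of lipid staining of at least 50% with the nuclear-stain viability signal not falling by more than 50%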
CCR6 antag = blocks CCL20-driven beta-arrestin recruitment at human CCR6; P51684; CHO-K1 CCR6 PathHunter beta-arrestin, luminescence, CCL20-stimulated; inhibition, % at 20 µM; 0.49% of 340,000 active; AID 493098;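 active = compounds whose inhibition of the agonist-driven luminescence signal at 20 µM reaches about 50%, limit read from the data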;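 also: cells stimulated with CCL20 at 14 nM final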
CXCR6 block = CXCR6 (human) receptor inhibition; AID 602244; CHO-K1 PathHunter CXCR6 beta-arrestin, luminescence; O00574; inhibition, % at 20 µM; 0.36% of 360,000 active; in the data active = inhibition above about 34%, passing the limit was not always enough;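 also: antagonist mode with CXCL16 agonist at 10 nM final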
Target sequence (O00574 whole entry, looked up): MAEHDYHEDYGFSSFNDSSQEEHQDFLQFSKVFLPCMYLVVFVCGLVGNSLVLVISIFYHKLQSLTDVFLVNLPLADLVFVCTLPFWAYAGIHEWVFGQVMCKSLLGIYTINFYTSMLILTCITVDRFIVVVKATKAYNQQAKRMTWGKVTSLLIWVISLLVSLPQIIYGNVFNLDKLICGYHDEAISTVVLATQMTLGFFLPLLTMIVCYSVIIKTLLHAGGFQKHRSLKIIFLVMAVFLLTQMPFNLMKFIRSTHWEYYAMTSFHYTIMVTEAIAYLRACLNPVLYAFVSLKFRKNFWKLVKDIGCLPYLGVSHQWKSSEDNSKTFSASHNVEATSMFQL
EBI2 block = antagonists of human EBI2 receptor; EBI2 beta-arrestin recruitment, luminescence, 7a,25-OHC stimulated; inhibition, % at 5 µM; P32249; 0.81% of 360,000 active; AID 651636; in the data active = inhibition above about 38%;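 also: enzyme fragment complementation signal reports receptor beta-arrestin coupling in cells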
Target sequence (P32249 whole entry, looked up, the tested form may be a part): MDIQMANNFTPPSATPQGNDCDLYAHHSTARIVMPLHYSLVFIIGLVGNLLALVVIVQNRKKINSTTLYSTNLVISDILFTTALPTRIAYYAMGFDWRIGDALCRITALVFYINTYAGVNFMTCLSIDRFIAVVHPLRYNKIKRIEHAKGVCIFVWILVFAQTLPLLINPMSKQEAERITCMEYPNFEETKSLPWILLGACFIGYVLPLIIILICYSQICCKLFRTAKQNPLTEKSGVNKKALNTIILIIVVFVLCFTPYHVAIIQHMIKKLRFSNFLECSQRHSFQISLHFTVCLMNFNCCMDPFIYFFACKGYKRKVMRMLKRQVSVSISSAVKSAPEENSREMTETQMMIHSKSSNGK
Of the large screens only hits and unclear results are named; the others gave an inactive call.

CCc1ccc(NC(=O)c2ccc3c(c2)C(=O)N(Cc2ccco2)C3=O)cc1	EBI2 block 83.7 (no result: H9c2 TAG inh)
O=c1oc(-c2ccccc2F)nc2c1cnn2-c1ccccc1	CCR6 antag 51.9 (no result: H9c2 TAG inh)
NC1=NN(c2c(Cl)cc(Cl)cc2Cl)C(=O)C1	none (no result: APJ antag, APJ agonist)
COc1cc(/C=C/c2ccc3cccc(O)c3n2)ccc1O	CCR6 antag 66.8, CXCR6 block 42.8 (no result: H9c2 TAG inh)
COc1cccc(/C=N/Nc2nc3ccccc3[nH]2)c1O	H9c2 TAG inh 59.1
CN1CCc2nc(SCc3ccc(Cl)cc3)c(C#N)c(-c3cccs3)c2C1	CCR6 antag 74 (no result: H9c2 TAG inh, CXCR6 block, EBI2 block)
C/C(=N\NC(=O)Cc1ccc(Cl)cc1)c1cccnc1	none
COc1ccc2c(c1)OC[C@H]1[C@H]2N2C(=O)CN(CCc3c[nH]c4ccccc34)C(=O)[C@@]2(C)[C@H]1c1ccccc1	none
Cc1ccccc1NC1=C/C(=N\S(=O)(=O)c2cccs2)c2ccccc2C1=O	CCR6 antag 56.1 (no result: H9c2 TAG inh)
O=[N+]([O-])c1ccc(O)c(/C=N/Nc2ccccn2)c1	CCR6 antag 61, EBI2 block 64 (no result: APJ antag, APJ agonist, H9c2 TAG inh)
Cc1ccc(C(=O)OCC(=O)Nc2ccc(C(N)=O)cc2)s1	none
CC1(C(=O)O)CCCN(C(=O)C2(c3ccc(Cl)cc3)CCCC2)C1 (centres undefined)	none (no result: APJ antag, APJ agonist, CCR6 antag)
CC(Sc1nnc(COc2ccc(Cl)cc2)o1)C(=O)Nc1ccc(N2CCOCC2)cc1 (centres undefined)	none
COc1ccccc1/C=C/C(=O)/C=C/c1ccccc1O	EBI2 block 43.9 (no result: APJ antag, APJ agonist, H9c2 TAG inh)
Cc1cc(C)cc(-n2ncc3c2CCCC3NC(=O)CCN2Cc3ccccc3C2=O)c1 (centres undefined)	none
Oc1ccc(C=NNc2ccccn2)c(O)c1	H9c2 TAG inh 53 (no result: APJ antag, APJ agonist)
CNc1c(C(=O)O)ccc2c1C(=O)c1ccccc1C2=O	CCR6 antag 53 (no result: H9c2 TAG inh)
COC(=O)c1ccc(Nc2c([N+](=O)[O-])ccc3nonc23)cc1	none (no result: H9c2 TAG inh)
COc1ccccc1C=CC(=O)C=Cc1ccccc1OC	none (no result: APJ antag, APJ agonist)
CC(=O)Nc1nc(-c2ccccc2)c(-c2ccccc2)o1	none
COc1ccc(-c2cc(C(=O)O)c3c(C)nn(-c4ccccn4)c3n2)cc1	none (no result: H9c2 TAG inh, CXCR6 block, EBI2 block)
C=CCn1cccc(/C=C/C(=O)c2ccc(C(C)(C)C)cc2)c1=S	EBI2 block 44.5 (no result: APJ antag, APJ agonist, H9c2 TAG inh)
O=C1C(Cc2ccccc2)Nc2ncnc(N3CCCCC3)c2N1Cc1ccc(Cl)cc1 (centres undefined)	CCR6 antag 51
COc1cc2oc(=O)cc(CN3CCCCC3)c2cc1Cl	none (no result: APJ antag, APJ agonist, H9c2 TAG inh, CCR6 antag)
Cc1ccc(OCCn2c(NC(=O)c3ccco3)nc3ccccc32)cc1	CXCR6 block 39
O=C(CCl)c1ccc2c(c1)CCN2C(=O)C1CCCCC1	CCR6 antag 53
CCn1c(O)c(N=NC(=S)NCC2CCCO2)c2ccccc21 (centres undefined)	CCR6 antag 66.1, CXCR6 block 46.7
CC(OC(=O)c1ccc(S(C)(=O)=O)c([N+](=O)[O-])c1)C(=O)NC1C2CC3CC(C2)CC1C3 (centres undefined)	H9c2 TAG inh 65, EBI2 block 65 (no result: APJ antag, APJ agonist, CCR6 antag)
C=CCc1cccc(CNc2nc3ccccc3n2C)c1O	none
COc1cc(OC)cc(C(=O)Nc2nc(-c3ccccc3)c(-c3ccccc3)o2)c1	CCR6 antag 62 (no result: H9c2 TAG inh)
Cc1cc(C(=O)N/N=C/c2cc([N+](=O)[O-])ccc2O)c2ccccc2n1	EBI2 block 49 (no result: H9c2 TAG inh)
CSc1ccc(CN2C(=O)C(C)ON=C2c2ccccc2F)cc1 (centres undefined)	none (no result: APJ antag, APJ agonist, CCR6 antag)
COC(C[C@H](O)C[C@H](O)[C@H](C)OCc1ccccc1)OC	none
CCCCCc1cc(=O)oc2c(C(CCN3CCCC(C)C3)c3ccc(N(C)C)cc3)c(OC)cc(OC)c12 (centres undefined)	H9c2 TAG inh 107
CCn1c(SCC(=O)NNC(=O)c2ccc(C)cc2)nnc1-c1ccncc1	none
COCCN(CC(=O)NC1CCCCC1)C(=O)/C=C/C(=O)c1ccc(OC)cc1O	CCR6 antag 64.7, CXCR6 block 61.7 (no result: APJ antag, APJ agonist)
CN1CCc2c(sc(/N=C/c3c[nH]c4ccccc34)c2C(N)=O)C1	none
COc1ccc2nc3n(c(=O)c2c1)-c1cc2ccccc2cc1C(=O)NC3Cc1ccc(O)cc1 (centres undefined)	none (no result: APJ antag, APJ agonist, CCR6 antag)
Nc1c(N(Cc2ccccc2)C(=O)COc2ccc(F)cc2Cl)c(=O)[nH]c(=O)n1Cc1ccccc1	none
CC(C)CN1CCN(C(=O)COC(=O)c2ccc(S(C)(=O)=O)c([N+](=O)[O-])c2)CC1	H9c2 TAG inh 65 (no result: APJ antag, APJ agonist, CCR6 antag)
N/C(=N\OC(=O)c1ccccc1)c1ccncc1	none
Oc1cccc2ccc(/C=C/c3ccccc3Br)nc12	CCR6 antag 62.2 (no result: H9c2 TAG inh)
O=C(O)c1ccccc1NS(=O)(=O)c1ccc(NNC(=S)Nc2ccc(OC(F)F)cc2)c([N+](=O)[O-])c1	CCR6 antag 53, CXCR6 block 35 (no result: APJ antag, APJ agonist)
Cc1cccc(OCc2n(CC(=O)OC3CC(C)CCC3C(C)C)c3ccccc3[n+]2C)c1 (centres undefined)	H9c2 TAG inh 97.8
O=C(C1CCN(S(=O)(=O)c2c(Cl)cccc2Cl)CC1)N1CCCCCCC1	none
O=[N+]([O-])c1cc([N+](=O)[O-])c2nonc2c1Nc1ccc(O)cc1	CCR6 antag 51.5 (no result: H9c2 TAG inh)
O=C(CSc1nc(-c2ccc(F)cc2)nc2c1Cc1ccccc1O2)Nc1cccc(C(=O)O)c1	CCR6 antag 51.9 (no result: APJ antag, APJ agonist)
CSc1nnc(C(C)(C)C)c(=O)n1/N=C/c1ccccc1	none
COc1cc(/C=C2\SC(=S)N(NC(=O)c3ccncc3)C2=O)ccc1O	CCR6 antag 53.1
Cc1ccc(C(=O)COC(=O)CCC(=O)Nc2cc(Cl)ccc2Cl)cc1[N+](=O)[O-]	CCR6 antag 62.3
O=C(O)CCCN1C(=O)/C(=C\c2ccc(-c3nc4ccccc4s3)o2)SC1=S	CXCR6 block 43
COc1cc(OC)cc(C(=O)N2CCN(C(=O)c3cccc(F)c3)CC2)c1	none
COc1ccc(-c2nnn(CC(=O)N(Cc3ccc(F)cc3)C(C(=O)NC3CCCC3)c3ccc(F)cc3)n2)cc1 (centres undefined)	none (no result: H9c2 TAG inh)
COc1cc(C(=O)OCC(=O)Nc2ccccc2)cc2c1OCCO2	none (no result: APJ antag, APJ agonist, CCR6 antag)
COc1cc(/C=C2\SC(=S)N(NS(=O)(=O)c3ccc(C)cc3)C2=O)ccc1O	CXCR6 block 37.2
COc1ccc(NC(=S)c2ccccc2)cc1	none (no result: H9c2 TAG inh)
CCCN(CCC)Cc1cc(=O)oc2cc(OC)ccc12	none (no result: APJ antag, APJ agonist, H9c2 TAG inh, CCR6 antag)
NNc1ncnc2scc(-c3ccc(Cl)cc3)c12	APJ antag 46 (no result: H9c2 TAG inh)
